Data from ChEMBL document CHEMBL1138421, “Synthesis and antiproliferative activity of (2R,3R)-disubstituted tetrahydropyrans. Part 2: Effect of side chain homologation” (2007).

Columns and labels:
Assay type in all cases: functional
[1] = tested on: A2780; assay: Antiproliferative activity against human A2780 cells after 48 hrs by sulforhodamine B assay; settings: A2780, 48 h
In short: (§1)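 Dose-response curves built per compound up to 100 μM maximum; percentage of growth (PG) computed, with GI₅₀, TGI and LC₅₀ taken as concentrations giving PG +50, 0 and −50. TGI and LC₅₀ reported only when below 100 μM. Values in μM, means of two to four experiments with standard deviation.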

[2] = tested on: SW1573; assay: Antiproliferative activity against human SW1573 cells after 48 hrs by sulforhodamine B assay; settings: SW1573, 48 h; for CC50: read-out: LC50 (the source's name); in short: as §1
[3] = tested on: WiDr; assay: Antiproliferative activity against human WiDr cells after 48 hrs by sulforhodamine B assay; in short: as §1

SMILES | GI50 [1] [µM] | GI50 [2] [µM] | GI50 [3] [µM] | LC50 (concentration giving 50% net cell kill) [1] [µM] | TGI [1] [µM] | TGI [2] [µM] | TGI [3] [µM] | CC50 [2] [µM]
c1ccc([C@H]2OC[C@H]3OCCC[C@H]3O2)cc1 | > 100 | > 100 | > 100 |  |  |  |  | 
c1cc([C@H]2OC[C@H]3OCCC[C@H]3O2)nc([C@H]2OC[C@H]3OCCC[C@H]3O2)c1 | > 100 | > 100 | > 100 |  |  |  |  | 
C=C[C@H]1CCC[C@@H]([C@H]2COC(C)(C)O2)O1 |  |  | > 100 |  |  |  |  | 
CC(C)(C)[Si](C)(C)O[C@@H]1CCCO[C@@H]1CO/C=C/C(=O)OCc1ccccc1 | 26 | 26 | 37 |  |  |  |  | 
CC(C)(C)[Si](C)(C)O[C@@H]1CCCO[C@@H]1COCC(=O)OCc1ccccc1 | 28 | 29 | 37 | 94 | 81 | 85 | 88 | 
O=C(COC[C@H]1OCCC[C@H]1O)OCc1ccccc1 | > 100 | > 100 | > 100 |  |  |  |  | 
O=C1COC[C@H]2OCCC[C@H]2O1 | > 100 | > 100 | > 100 |  |  |  |  | 
COC(=O)CCOC[C@H]1OCCC[C@H]1O[Si](C)(C)C(C)(C)C | > 100 | > 100 | > 100 |  |  |  |  | 
c1cc([C@H]2OC[C@H]3OCCC[C@H]3O2)ccc1[C@H]1OC[C@H]2OCCC[C@H]2O1 | > 100 | > 100 | > 100 |  |  |  |  | 
O=C(COC[C@H]1OCCC[C@@H]1O)OCc1ccccc1 (relative stereo) | > 100 | > 100 | > 100 |  |  |  |  | 
O=C1COC[C@H]2OCCC[C@@H]2O1 (relative stereo) | > 100 | > 100 | > 100 |  |  |  |  | 
C=CCOC[C@H]1OCCC[C@H]1O[Si](C)(C)C(C)(C)C (relative stereo) | 15 | 18 | 88 | 68 | 32 | 39 |  | 85
CC(C)(C)[Si](C)(C)O[C@H]1CCCO[C@@H]1COCC(=O)OCc1ccccc1 (relative stereo) | 17 | 17 | 28 | 74 | 36 | 37 | 91 | 79

Continued, in another order:

GI50 [1] [µM] | GI50 [2] [µM] | SMILES | GI50 [3] [µM] | LC50 (concentration giving 50% net cell kill) [1] [µM] | TGI [1] [µM] | TGI [2] [µM] | TGI [3] [µM] | CC50 [2] [µM]
> 100 | > 100 | CC(C)(C)[Si](C)(C)O[C@@H]1CCCO[C@@H]1COCCCO | > 100 |  |  |  |  | 
> 100 | > 100 | CC(C)(C)[Si](C)(C)O[C@@H]1CCCO[C@@H]1CO/C=C/CO | > 100 |  |  |  |  | 
> 100 | > 100 | CC(C)(C)[Si](C)(C)O[C@@H]1CCCO[C@@H]1CO (relative stereo) | > 100 |  |  |  |  | 
30 | 50 | COC(=O)/C=C/OC[C@H]1OCCC[C@H]1O[Si](C)(C)C(C)(C)C (relative stereo) | 36 |  | 82 |  |  | 
> 100 | > 100 | CC(C)(C)[Si](C)(C)O[C@H]1CCCO[C@@H]1CO (relative stereo) | > 100 |  |  |  |  | 
> 100 | > 100 | CC(C)(C)[Si](C)(C)O[C@@H]1CCCO[C@@H]1COCC(=O)O (relative stereo) | > 100 |  |  |  |  | 
